Experimental data taken from ChEMBL document CHEMBL1641444, “Synthesis and evaluation of 6-[1-(2-[(18)F]fluoro-3-pyridyl)-5-methyl-1H-1,2,3-triazol-4-yl]quinoline for positron emission tomography imaging of the metabotropic glutamate receptor type 1 in brain” (Bioorg Med Chem, 2011).

How the values were obtained:
[1] = biological target: T1, Metabotropic glutamate receptor 1 (Homo sapiens, UniProt Q13255); test: Binding affinity to mGluR1
[2] = biological target: Metabotropic glutamate receptor 1 (Rattus norvegicus) (UniProt P23385); test: Binding affinity to mGluR1 in Sprague-Dawley rat striatum at 0.023 nM after 30 mins by autoradiography in presence of 1 uM of mGluR5 antagonist MPEP; assay type: tissue-based; conditions: tested as the 18F-labelled form
Metabotropic glutamate receptor 1 (Rattus norvegicus), sequence (P23385 19-1199 limits assumed): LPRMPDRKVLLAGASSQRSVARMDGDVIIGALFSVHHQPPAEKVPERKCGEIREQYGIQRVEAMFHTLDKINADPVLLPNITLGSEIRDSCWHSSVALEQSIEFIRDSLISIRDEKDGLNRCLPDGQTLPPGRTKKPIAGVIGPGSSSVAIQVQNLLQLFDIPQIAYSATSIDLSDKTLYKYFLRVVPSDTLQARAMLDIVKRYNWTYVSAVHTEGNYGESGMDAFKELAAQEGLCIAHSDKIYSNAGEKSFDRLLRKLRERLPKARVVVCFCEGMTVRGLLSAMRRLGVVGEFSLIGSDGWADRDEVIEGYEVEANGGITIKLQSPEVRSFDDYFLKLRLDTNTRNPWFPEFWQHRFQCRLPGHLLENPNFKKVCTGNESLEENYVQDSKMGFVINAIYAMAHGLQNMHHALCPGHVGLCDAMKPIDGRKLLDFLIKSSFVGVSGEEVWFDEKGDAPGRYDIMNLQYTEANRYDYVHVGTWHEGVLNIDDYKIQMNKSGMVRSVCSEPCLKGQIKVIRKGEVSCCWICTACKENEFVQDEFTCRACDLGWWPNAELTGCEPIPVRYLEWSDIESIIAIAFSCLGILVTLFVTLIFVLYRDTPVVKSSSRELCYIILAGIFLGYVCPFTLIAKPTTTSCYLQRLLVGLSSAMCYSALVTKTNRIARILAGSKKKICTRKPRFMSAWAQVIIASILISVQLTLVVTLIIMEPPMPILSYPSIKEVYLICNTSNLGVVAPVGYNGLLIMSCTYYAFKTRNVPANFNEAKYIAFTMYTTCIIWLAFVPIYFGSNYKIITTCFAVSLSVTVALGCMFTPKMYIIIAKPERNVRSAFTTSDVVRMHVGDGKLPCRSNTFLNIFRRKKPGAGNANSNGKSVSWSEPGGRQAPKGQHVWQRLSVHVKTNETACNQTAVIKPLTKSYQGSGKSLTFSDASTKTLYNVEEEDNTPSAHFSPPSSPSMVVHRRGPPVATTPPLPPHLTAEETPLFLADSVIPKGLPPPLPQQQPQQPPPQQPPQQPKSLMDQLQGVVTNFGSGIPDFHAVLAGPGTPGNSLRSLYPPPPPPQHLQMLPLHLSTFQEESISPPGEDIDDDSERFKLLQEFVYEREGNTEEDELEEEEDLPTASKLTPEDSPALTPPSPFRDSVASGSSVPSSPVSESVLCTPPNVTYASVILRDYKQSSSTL
Method in brief: (§1)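 Rat brain sections were preincubated 3 × 5 min at room temperature in 50 mM Tris–HCl, pH 7.4, with 1.2 mM MgCl2 and 2 mM CaCl2. They were then incubated 30 min at room temperature in fresh buffer with 0.023 nM [18F]ligand, alone or with MPEP at two levels. Sections were washed 3 × 5 min in cold buffer, rinsed in cold water and dried. Imaging-plate autoradiography followed; regional PSL/mm2 was taken minus 1.5 PSL/mm2 background. Means ± SD, n = 6–8 per group.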

[3] = biological target: Metabotropic glutamate receptor 1 (Rattus norvegicus) (UniProt P23385); test: Binding affinity to mGluR1 in Sprague-Dawley rat whole brain assessed as reduction of total radioactivity at 0.023 nM after 30 mins by autoradiography in presence of mGluRl antagonist FPTQ; design: scale not given: the % may be the effect or the level left
[4] = biological target: Metabotropic glutamate receptor 1 (Rattus norvegicus) (UniProt P23385); test: Binding affinity to mGluR1 in Sprague-Dawley rat thalamus at 0.023 nM after 30 mins by autoradiography in presence of 10 uM of mGluR5 antagonist MPEP; conditions: tested as the 18F-labelled form; method in brief: as §1
[5] = biological target: Metabotropic glutamate receptor 1 (Rattus norvegicus) (UniProt P23385); test: Binding affinity to mGluR1 in Sprague-Dawley rat whole brain at 0.023 nM after 30 mins by autoradiography in presence of mGluRl antagonist JNJ-16259685
Method in brief: (§2)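 Sections were incubated as for the regional assay: 0.023 nM [18F]ligand, 30 min at room temperature, in 50 mM Tris–HCl pH 7.4 with MgCl2 and CaCl2, after 3 × 5 min preincubation. Unlabeled ligand or JNJ-16259685 was co-incubated to define specific binding. Sections were washed cold and exposed to imaging plates. ROIs covered the whole brain; values are PSL/mm2 minus background. n = 6–8.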

[6] = biological target: Metabotropic glutamate receptor 1 (Rattus norvegicus) (UniProt P23385); test: Binding affinity to mGluR1 in Sprague-Dawley rat cerebellum at 0.023 nM after 30 mins by autoradiography in presence of 1 uM of mGluR5 antagonist MPEP; assay type: tissue-based; conditions: tested as the 18F-labelled form; method in brief: as §1
[7] = biological target: Metabotropic glutamate receptor 1 (Rattus norvegicus) (UniProt P23385); test: Binding affinity to mGluR1 in Sprague-Dawley rat cerebellum at 0.023 nM after 30 mins by autoradiography in presence of 10 uM of mGluR5 antagonist MPEP; assay type: tissue-based; conditions: tested as the 18F-labelled form; method in brief: as §1
[8] = biological target: Metabotropic glutamate receptor 1 (Rattus norvegicus) (UniProt P23385); test: Binding affinity to mGluR1 in Sprague-Dawley rat thalamus at 0.023 nM after 30 mins by autoradiography in presence of 1 uM of mGluR5 antagonist MPEP; assay type: tissue-based; conditions: tested as the 18F-labelled form; method in brief: as §1
[9] = biological target: Metabotropic glutamate receptor 1 (Rattus norvegicus) (UniProt P23385); test: Binding affinity to mGluR1 in Sprague-Dawley rat pons-medulla at 0.023 nM after 30 mins by autoradiography in presence of 10 uM of mGluR5 antagonist MPEP; conditions: tested as the 18F-labelled form; method in brief: as §1
[10] = biological target: T1, Metabotropic glutamate receptor 1; test: Binding affinity to human mGluR1
[11] = biological target: Metabotropic glutamate receptor 1 (Rattus norvegicus) (UniProt P23385); test: Binding affinity to mGluR1 in Sprague-Dawley rat olfactory bulb at 0.023 nM after 30 mins by autoradiography in presence of 10 uM of mGluR5 antagonist MPEP; conditions: tested as the 18F-labelled form; method in brief: as §1
[12] = biological target: Metabotropic glutamate receptor 1 (Rattus norvegicus) (UniProt P23385); test: Binding affinity to mGluR1 in Sprague-Dawley rat cerebral cortex at 0.023 nM after 30 mins by autoradiography in presence of 1 uM of mGluR5 antagonist MPEP; assay type: tissue-based; conditions: tested as the 18F-labelled form; method in brief: as §1
[13] = biological target: Metabotropic glutamate receptor 1 (Rattus norvegicus) (UniProt P23385); test: Binding affinity to mGluR1 in Sprague-Dawley rat cerebral cortex at 0.023 nM after 30 mins by autoradiography in presence of 10 uM of mGluR5 antagonist MPEP; assay type: tissue-based; conditions: tested as the 18F-labelled form; method in brief: as §1
[14] = biological target: Metabotropic glutamate receptor 1 (Rattus norvegicus) (UniProt P23385); test: Binding affinity to mGluR1 in Sprague-Dawley rat whole brain at 0.023 nM after 30 mins by autoradiography in presence of mGluRl antagonist FPTQ; method in brief: as §2
[15] = biological target: Metabotropic glutamate receptor 1 (Rattus norvegicus) (UniProt P23385); test: Binding affinity to mGluR1 in Sprague-Dawley rat cerebral cortex at 0.023 nM after 30 mins by autoradiography; assay type: tissue-based; conditions: tested as the 18F-labelled form; method in brief: as §1
[16] = biological target: Metabotropic glutamate receptor 1 (Rattus norvegicus) (UniProt P23385); test: Binding affinity to mGluR1 in Sprague-Dawley rat striatum at 0.023 nM after 30 mins by autoradiography in presence of 10 uM of mGluR5 antagonist MPEP; assay type: tissue-based; conditions: tested as the 18F-labelled form; method in brief: as §1
[17] = biological target: Metabotropic glutamate receptor 1 (Rattus norvegicus) (UniProt P23385); test: Binding affinity to mGluR1 in Sprague-Dawley rat pons-medulla at 0.023 nM after 30 mins by autoradiography in presence of 1 uM of mGluR5 antagonist MPEP; conditions: tested as the 18F-labelled form; method in brief: as §1
[18] = biological target: Metabotropic glutamate receptor 1 (Rattus norvegicus) (UniProt P23385); test: Binding affinity to mGluR1 in Sprague-Dawley rat pons-medulla at 0.023 nM after 30 mins by autoradiography; conditions: tested as the 18F-labelled form; method in brief: as §1
[19] = biological target: Metabotropic glutamate receptor 1 (Rattus norvegicus) (UniProt P23385); test: Binding affinity to mGluR1 in Sprague-Dawley rat thalamus at 0.023 nM after 30 mins by autoradiography; assay type: tissue-based; conditions: tested as the 18F-labelled form; method in brief: as §1
[20] = biological target: Metabotropic glutamate receptor 1 (Rattus norvegicus) (UniProt P23385); test: Binding affinity to mGluR1 in Sprague-Dawley rat cerebellum at 0.023 nM after 30 mins by autoradiography; assay type: tissue-based; conditions: tested as the 18F-labelled form; method in brief: as §1
[21] = biological target: Metabotropic glutamate receptor 1 (Rattus norvegicus) (UniProt P23385); test: Binding affinity to mGluR1 in Sprague-Dawley rat hippocampus at 0.023 nM after 30 mins by autoradiography in presence of 1 uM of mGluR5 antagonist MPEP; assay type: tissue-based; conditions: tested as the 18F-labelled form; method in brief: as §1
[22] = biological target: Metabotropic glutamate receptor 1 (Rattus norvegicus) (UniProt P23385); test: Binding affinity to mGluR1 in Sprague-Dawley rat olfactory bulb at 0.023 nM after 30 mins by autoradiography; conditions: tested as the 18F-labelled form; method in brief: as §1
[23] = biological target: Metabotropic glutamate receptor 1 (Mus musculus, UniProt P97772); test: Binding affinity to mouse mGluR1
Metabotropic glutamate receptor 1 (Mus musculus, UniProt P97772), sequence (P97772 whole entry): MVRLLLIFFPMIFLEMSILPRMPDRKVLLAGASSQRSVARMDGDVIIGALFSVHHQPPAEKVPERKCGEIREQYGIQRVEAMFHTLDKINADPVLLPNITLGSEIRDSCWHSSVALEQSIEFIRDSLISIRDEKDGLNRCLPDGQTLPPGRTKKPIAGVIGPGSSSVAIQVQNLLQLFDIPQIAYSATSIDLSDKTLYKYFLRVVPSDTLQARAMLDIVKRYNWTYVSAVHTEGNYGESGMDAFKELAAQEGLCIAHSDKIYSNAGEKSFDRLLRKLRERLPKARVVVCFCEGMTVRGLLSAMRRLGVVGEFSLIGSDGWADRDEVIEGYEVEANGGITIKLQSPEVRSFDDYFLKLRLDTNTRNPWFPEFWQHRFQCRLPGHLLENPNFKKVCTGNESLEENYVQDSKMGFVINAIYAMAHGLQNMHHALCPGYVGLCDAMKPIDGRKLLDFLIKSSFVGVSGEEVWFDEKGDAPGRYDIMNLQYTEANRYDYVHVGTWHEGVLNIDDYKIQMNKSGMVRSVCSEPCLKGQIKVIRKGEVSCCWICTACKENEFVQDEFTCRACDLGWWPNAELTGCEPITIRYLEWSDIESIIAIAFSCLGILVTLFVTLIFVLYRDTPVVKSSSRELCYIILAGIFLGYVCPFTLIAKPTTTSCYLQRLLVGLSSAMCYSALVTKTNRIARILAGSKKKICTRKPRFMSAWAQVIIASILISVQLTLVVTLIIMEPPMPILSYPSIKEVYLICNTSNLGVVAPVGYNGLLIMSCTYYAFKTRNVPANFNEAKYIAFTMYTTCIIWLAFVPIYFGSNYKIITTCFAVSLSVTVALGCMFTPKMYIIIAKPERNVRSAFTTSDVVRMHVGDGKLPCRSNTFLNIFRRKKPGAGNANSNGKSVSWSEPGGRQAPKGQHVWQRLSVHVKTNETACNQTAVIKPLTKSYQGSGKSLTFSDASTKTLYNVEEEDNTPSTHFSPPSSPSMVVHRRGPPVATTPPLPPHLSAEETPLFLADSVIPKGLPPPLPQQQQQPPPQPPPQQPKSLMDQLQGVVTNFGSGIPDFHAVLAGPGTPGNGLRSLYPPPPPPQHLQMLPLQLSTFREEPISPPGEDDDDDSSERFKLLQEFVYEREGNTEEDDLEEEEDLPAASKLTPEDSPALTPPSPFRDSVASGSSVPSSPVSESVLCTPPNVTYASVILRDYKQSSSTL

[24] = biological target: Metabotropic glutamate receptor 1 (Rattus norvegicus) (UniProt P23385); test: Binding affinity to mGluR1 in Sprague-Dawley rat hippocampus at 0.023 nM after 30 mins by autoradiography in presence of 10 uM of mGluR5 antagonist MPEP; assay type: tissue-based; conditions: tested as the 18F-labelled form; method in brief: as §1
[25] = biological target: Metabotropic glutamate receptor 1 (Rattus norvegicus) (UniProt P23385); test: Binding affinity to mGluR1 in Sprague-Dawley rat striatum at 0.023 nM after 30 mins by autoradiography; conditions: tested as the 18F-labelled form; method in brief: as §1
[26] = biological target: Metabotropic glutamate receptor 1 (Rattus norvegicus) (UniProt P23385); test: Binding affinity to mGluR1 in Sprague-Dawley rat brain assessed as decrease of total binding at 0.023 nM after 30 mins by autoradiography in presence of 10 uM of mGluR5 antagonist MPEP; assay type: tissue-based; design: scale not given: the % may be the effect or the level left; method in brief: as §1
[27] = biological target: Metabotropic glutamate receptor 1 (Rattus norvegicus) (UniProt P23385); test: Binding affinity to mGluR1 in Sprague-Dawley rat olfactory bulb at 0.023 nM after 30 mins by autoradiography in presence of 1 uM of mGluR5 antagonist MPEP; conditions: tested as the 18F-labelled form; method in brief: as §1
[28] = biological target: Metabotropic glutamate receptor 1 (Rattus norvegicus) (UniProt P23385); test: Binding affinity to mGluR1 in Sprague-Dawley rat hippocampus at 0.023 nM after 30 mins by autoradiography; assay type: tissue-based; conditions: tested as the 18F-labelled form; method in brief: as §1

T1 sequence (Q13255 whole entry): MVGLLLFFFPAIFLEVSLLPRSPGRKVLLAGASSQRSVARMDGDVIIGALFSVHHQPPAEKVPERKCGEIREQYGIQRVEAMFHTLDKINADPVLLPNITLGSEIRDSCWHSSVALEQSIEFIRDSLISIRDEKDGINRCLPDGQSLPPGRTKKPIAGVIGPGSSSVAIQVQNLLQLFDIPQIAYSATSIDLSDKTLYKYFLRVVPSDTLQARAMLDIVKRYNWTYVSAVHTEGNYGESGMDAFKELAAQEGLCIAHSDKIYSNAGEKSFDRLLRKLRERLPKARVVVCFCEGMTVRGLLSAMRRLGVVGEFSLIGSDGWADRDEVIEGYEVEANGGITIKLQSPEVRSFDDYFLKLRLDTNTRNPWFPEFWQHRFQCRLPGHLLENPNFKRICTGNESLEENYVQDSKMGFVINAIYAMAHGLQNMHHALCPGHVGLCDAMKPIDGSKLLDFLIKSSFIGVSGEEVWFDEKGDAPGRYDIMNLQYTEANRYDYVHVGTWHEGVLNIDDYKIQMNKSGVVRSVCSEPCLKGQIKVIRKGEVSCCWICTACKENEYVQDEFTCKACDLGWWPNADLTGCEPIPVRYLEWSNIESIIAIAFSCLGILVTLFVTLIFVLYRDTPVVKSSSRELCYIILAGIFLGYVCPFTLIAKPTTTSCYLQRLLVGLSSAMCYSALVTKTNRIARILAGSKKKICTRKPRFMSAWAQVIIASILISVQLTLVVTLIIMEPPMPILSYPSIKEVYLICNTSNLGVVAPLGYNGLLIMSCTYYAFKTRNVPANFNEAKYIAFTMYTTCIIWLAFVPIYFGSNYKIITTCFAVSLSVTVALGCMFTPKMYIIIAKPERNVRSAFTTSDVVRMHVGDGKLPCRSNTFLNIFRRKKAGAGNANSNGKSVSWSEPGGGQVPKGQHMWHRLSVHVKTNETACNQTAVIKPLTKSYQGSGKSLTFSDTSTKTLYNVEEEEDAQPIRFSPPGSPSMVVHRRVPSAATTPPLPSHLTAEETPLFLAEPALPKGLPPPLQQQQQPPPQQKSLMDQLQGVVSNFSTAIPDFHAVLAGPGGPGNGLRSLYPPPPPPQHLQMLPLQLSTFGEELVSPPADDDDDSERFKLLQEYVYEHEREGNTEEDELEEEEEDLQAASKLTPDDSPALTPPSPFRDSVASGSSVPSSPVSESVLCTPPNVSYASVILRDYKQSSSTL

## CO[C@H]1CC[C@@H](C(=O)c2ccc3nc4c(cc3c2)CCCO4)CC1
[1]
  Ki: 0.34 nM

## COCCN([11CH3])Cc1ccc2nc3sc(C(=O)N(C)C4CCCCC4)cn3c2c1
[1]
  Ki: 4.8 nM

## Cc1c(-c2ccc3ncccc3c2)nnn1-c1cccnc1F
[2]
  Activity: 61.7 PSL/mm2
[3]
  Activity: < 3%
[4]
  Activity: 116 PSL/mm2
[5]
  Activity: 0.5 PSL/mm2
[6]
  Activity: 398 PSL/mm2
[7]
  Activity: 285 PSL/mm2
[8]
  Activity: 169 PSL/mm2
[9]
  Activity: 9.5 PSL/mm2
[10]
  IC50: 3.6 nM
[11]
  Activity: 49 PSL/mm2
[12]
  Activity: 23.6 PSL/mm2
[13]
  Activity: 15.7 PSL/mm2
[14]
  Activity: 0.6 PSL/mm2
[15]
  Activity: 28.2 PSL/mm2
[16]
  Activity: 40.1 PSL/mm2
[17]
  Activity: 15.2 PSL/mm2
[18]
  Activity: 17.5 PSL/mm2
[19]
  Activity: 189 PSL/mm2
[20]
  Activity: 409 PSL/mm2
[21]
  Activity: 97.4 PSL/mm2
[22]
  Activity: 88.7 PSL/mm2
[23]
  IC50: 1.4 nM
[24]
  Activity: 69.4 PSL/mm2
[25]
  Activity: 70.7 PSL/mm2
[26]
  Activity: 30%
[27]
  Activity: 76 PSL/mm2
[28]
  Activity: 112 PSL/mm2

## CCCN1Cc2cc(-c3nnn(-c4cccnc4[18F])c3C)ccc2C1=O
[1]
  Ki: 0.4 nM

## CCc1cc2cc(C(=O)[C@H]3CC[C@@H](OC)CC3)ccc2nc1[11CH3]
[1]
  Ki: 0.87 nM
